Data set [1] addresses T1, Caspase-7 (Homo sapiens, UniProt P55210).
T1 sequence (P55210 whole entry): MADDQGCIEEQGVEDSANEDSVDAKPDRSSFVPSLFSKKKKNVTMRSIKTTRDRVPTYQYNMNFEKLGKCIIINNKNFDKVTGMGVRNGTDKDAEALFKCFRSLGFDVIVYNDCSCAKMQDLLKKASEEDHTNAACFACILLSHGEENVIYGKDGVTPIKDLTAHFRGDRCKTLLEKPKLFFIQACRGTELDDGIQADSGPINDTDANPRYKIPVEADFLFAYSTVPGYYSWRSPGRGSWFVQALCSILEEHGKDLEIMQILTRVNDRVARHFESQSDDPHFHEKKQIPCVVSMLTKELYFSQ
Put plainly: Inhibition of human recombinant caspase-7 assessed as Ac-DEVD-AMC conversion to 7-amino-4-methylcoumarin incubated for 10 mins prior to substrate addition measured after 10 mins by spectrophotometric analysis. The method, boiled down: (§1)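 Recombinant caspase diluted to 0.5 unit per assay (500 pmol substrate converted in 60 min), preincubated 10 min at 37 °C in reaction buffer with inhibitor in DMSO at single final concentrations spanning 5 pM to 500 μM. Peptide substrate then added (final 10 μM) and reacted 10 min. IC50 obtained by nonlinear regression.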

The target in data set [2] is T2, Caspase-6 (Homo sapiens) (UniProt P55212).
T2 sequence (whole entry): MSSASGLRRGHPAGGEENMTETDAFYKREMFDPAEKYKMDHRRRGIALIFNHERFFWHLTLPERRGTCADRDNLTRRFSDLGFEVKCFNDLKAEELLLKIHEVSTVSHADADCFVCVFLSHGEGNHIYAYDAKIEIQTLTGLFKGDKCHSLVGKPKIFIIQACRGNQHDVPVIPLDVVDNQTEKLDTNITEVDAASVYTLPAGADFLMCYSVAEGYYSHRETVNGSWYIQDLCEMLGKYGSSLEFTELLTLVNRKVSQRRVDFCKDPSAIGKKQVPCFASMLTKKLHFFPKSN
The data set can be described thus: Inhibition of human recombinant caspase-6 assessed as Ac-VEID-AMC conversion to 7-amino-4-methylcoumarin incubated for 10 mins prior to substrate addition measured after 10 mins by spectrophotometric analysis. The method, boiled down:
as §1

In data set [3] the target is T3, Caspase-3 (Homo sapiens, UniProt P42574).
T3 sequence (P42574 whole entry): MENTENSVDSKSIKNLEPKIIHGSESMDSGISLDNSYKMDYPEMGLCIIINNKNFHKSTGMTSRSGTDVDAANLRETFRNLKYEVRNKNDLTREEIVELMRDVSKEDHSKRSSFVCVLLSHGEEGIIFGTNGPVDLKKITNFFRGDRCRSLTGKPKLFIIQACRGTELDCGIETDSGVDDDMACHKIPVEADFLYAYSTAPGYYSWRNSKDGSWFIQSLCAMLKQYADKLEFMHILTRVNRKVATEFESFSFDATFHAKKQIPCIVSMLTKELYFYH
The data set can be described thus: Inhibition of human recombinant caspase-3 assessed as Ac-DEVD-AMC conversion to 7-amino-4-methylcoumarin incubated for 10 mins prior to substrate addition measured after 10 mins by spectrophotometric analysis. The method, boiled down: as §1

The target in data set [4] is T4, Caspase-1 (Homo sapiens) (UniProt P29466).
T4 sequence (whole entry): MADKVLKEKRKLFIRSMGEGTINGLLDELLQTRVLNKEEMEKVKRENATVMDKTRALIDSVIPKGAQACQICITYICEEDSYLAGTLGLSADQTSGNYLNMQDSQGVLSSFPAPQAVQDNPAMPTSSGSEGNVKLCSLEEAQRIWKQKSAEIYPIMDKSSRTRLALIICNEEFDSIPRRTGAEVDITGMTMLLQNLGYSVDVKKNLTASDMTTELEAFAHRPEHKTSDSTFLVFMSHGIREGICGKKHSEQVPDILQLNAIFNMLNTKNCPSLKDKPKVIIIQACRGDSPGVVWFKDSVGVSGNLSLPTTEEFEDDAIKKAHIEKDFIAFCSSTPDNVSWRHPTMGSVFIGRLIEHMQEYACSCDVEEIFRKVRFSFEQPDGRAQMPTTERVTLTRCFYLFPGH
The data set can be described thus: Inhibition of human recombinant caspase-1 assessed as Ac-YVAD-AMC conversion to 7-amino-4-methylcoumarin incubated for 10 mins prior to substrate addition measured after 10 mins by spectrophotometric analysis. The method, boiled down: as §1

In data set [5] the test system is Blood. Put plainly: Biodistribution in mouse blood at 9.8 MBq, iv up to 30 mins by PET/CT analysis. It is filed as ADME, organism-based. Conditions: in vivo, 0.5 h. The method, boiled down:
(§2)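 Wild-type mice given tracer by tail vein injection through a pump-driven saline flush (300 μL/min) while PET list-mode acquisition started. CT-defined 3D volumes of interest over organs transferred to coregistered PET data. Uptake expressed as percentage injected dose: counts per mL in VOI divided by total counts in mouse, times 100% ID/mL.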

The subject of data set [6] is Mus musculus. Put plainly: Biodistribution in mouse urinary bladder at 9.8 MBq, iv after 6 to 96 mins by PET/CT analysis. It is filed as ADME, organism-based. The following applies: in vivo. The method, boiled down: as §2
Data set [7] deals with Mus musculus. Put plainly: Biodistribution in mouse gall bladder at 9.8 MBq, iv after 6 to 96 mins by PET/CT analysis. In kind it is ADME, organism-based. Conditions: in vivo. The method, boiled down: as §2
In data set [8] the test system is Intestine. Put plainly: Biodistribution in mouse intestine at 9.8 MBq, iv after 6 to 96 mins by PET/CT analysis. In kind it is ADME, organism-based. Conditions: in vivo. The method, boiled down:
as §2

Data set [9] concerns Kidney. The data set can be described thus: Biodistribution in mouse kidney at 9.8 MBq, iv after 6 mins by PET/CT analysis. The following applies: in vivo, 0.1 h. It is filed as ADME, organism-based. The method, boiled down: as §2
The test system of data set [10] is Liver. The data set can be described thus: Biodistribution in mouse liver at 9.8 MBq, iv after 6 mins by PET/CT analysis. In kind it is ADME, organism-based. Conditions: in vivo, 0.1 h. The method, boiled down: as §2
Data set [11] deals with Lung. Put plainly: Biodistribution in mouse lung at 9.8 MBq, iv after 36 seconds by PET/CT analysis. The following applies: in vivo, 0.01 h. In kind it is ADME, organism-based. The method, boiled down:
as §2

Data set [12] has as its system Heart. Put plainly: Biodistribution in mouse heart at 9.8 MBq, iv after 36 seconds by PET/CT analysis. It is filed as ADME, organism-based. The following applies: in vivo, 0.01 h. The method, boiled down:
as §2

What is called IC50 is the midpoint of a concentration-inhibition curve.

Activity calls are given as the source filed them. No cut-off for these calls is given here.

Regarding `COC[C@@H]1CCCN1S(=O)(=O)c1ccc2c(c1)C(=O)C(=O)N2CC[C@H](O)CF`, the IC50 in data set [1] was found to be 27 nM; in data set [3], 23.3 nM. For the same compound, the inhibition entry in [2] and in [4] was “Active” throughout.
In the case of `COC[C@@H]1CCCN1S(=O)(=O)c1ccc2c(c1)C(=O)C(=O)N2CC[C@H](F)CO`, the results for the IC50 in data set [1] and in data set [3] were 0.951 nM and 11.8 nM, respectively. The inhibition entry in data set [2] and in [4] was “Active” throughout.
As for `COC[C@@H]1CCCN1S(=O)(=O)c1ccc2c(c1)C(=O)C(=O)N2CC[C@@H](O)CO`, the IC50 in data set [1] is 128 nM; in [3], 187 nM. The inhibition result in data set [2] and in data set [4] was “Active” each time.
For `COC[C@@H]1CCCN1S(=O)(=O)c1ccc2c(c1)C(=O)C(=O)N2CC[C@@H](F)CO`, the half-inhibitory concentration (IC50) in [1] turned out to be 71 nM; in [3], 56 nM. For the same compound, the inhibition result in data set [2] and in data set [4] was “Active” throughout.
Regarding `COC[C@@H]1CCCN1S(=O)(=O)c1ccc2c(c1)C(=O)C(=O)N2CC[C@@H](O)C[18F]`, the Drug uptake entry in data set [5] is given as “Active”; in data set [6], “Active”; in data set [7], “Active”; in data set [8], “Active”; in [9], 5.2 %ID/ml; in data set [10], 12 %ID/ml. The Drug uptake in [11] came out at 3 %ID/ml; in data set [12] it was 3.6 %ID/ml.
Consider `COC[C@@H]1CCCN1S(=O)(=O)c1ccc2c(c1)C(=O)C(=O)N2CC[C@@H](O)CF`, for which the results for the IC50 in [1] and in data set [3] were 296 nM and 25.9 nM, respectively. The inhibition result in data set [2] and in data set [4] was “Active” each time.
Turning to `COC[C@@H]1CCCN1S(=O)(=O)c1ccc2c(c1)C(=O)C(=O)N2CC[C@H](O)CO`, the IC50 in [1] came to 103 nM; in data set [3], 106 nM. The inhibition entry in [2] and in data set [4] was “Active” in each case.
